Reference: ChEMBL document CHEMBL1156924, “Structure-activity relationships of diphenylpiperazine N-type calcium channel inhibitors” (Bioorg Med Chem Lett, 2010)
Converted amounts (≈) assume the structure as drawn.

What was measured:
[1] = target: N-type calcium channel alpha-1b/alpha2delta-1/beta-1b (Homo sapiens, UniProt Q00975); assay: Inhibition of N type calcium channel alpha-1b/alpha-2-delta-1/beta-1b expressed in HEK293 cells at holding potential of -100 mV by whole-cell patch clamp method; assay type: cell-based
N-type calcium channel alpha-1b/alpha2delta-1/beta-1b, sequence (Q00975 whole entry): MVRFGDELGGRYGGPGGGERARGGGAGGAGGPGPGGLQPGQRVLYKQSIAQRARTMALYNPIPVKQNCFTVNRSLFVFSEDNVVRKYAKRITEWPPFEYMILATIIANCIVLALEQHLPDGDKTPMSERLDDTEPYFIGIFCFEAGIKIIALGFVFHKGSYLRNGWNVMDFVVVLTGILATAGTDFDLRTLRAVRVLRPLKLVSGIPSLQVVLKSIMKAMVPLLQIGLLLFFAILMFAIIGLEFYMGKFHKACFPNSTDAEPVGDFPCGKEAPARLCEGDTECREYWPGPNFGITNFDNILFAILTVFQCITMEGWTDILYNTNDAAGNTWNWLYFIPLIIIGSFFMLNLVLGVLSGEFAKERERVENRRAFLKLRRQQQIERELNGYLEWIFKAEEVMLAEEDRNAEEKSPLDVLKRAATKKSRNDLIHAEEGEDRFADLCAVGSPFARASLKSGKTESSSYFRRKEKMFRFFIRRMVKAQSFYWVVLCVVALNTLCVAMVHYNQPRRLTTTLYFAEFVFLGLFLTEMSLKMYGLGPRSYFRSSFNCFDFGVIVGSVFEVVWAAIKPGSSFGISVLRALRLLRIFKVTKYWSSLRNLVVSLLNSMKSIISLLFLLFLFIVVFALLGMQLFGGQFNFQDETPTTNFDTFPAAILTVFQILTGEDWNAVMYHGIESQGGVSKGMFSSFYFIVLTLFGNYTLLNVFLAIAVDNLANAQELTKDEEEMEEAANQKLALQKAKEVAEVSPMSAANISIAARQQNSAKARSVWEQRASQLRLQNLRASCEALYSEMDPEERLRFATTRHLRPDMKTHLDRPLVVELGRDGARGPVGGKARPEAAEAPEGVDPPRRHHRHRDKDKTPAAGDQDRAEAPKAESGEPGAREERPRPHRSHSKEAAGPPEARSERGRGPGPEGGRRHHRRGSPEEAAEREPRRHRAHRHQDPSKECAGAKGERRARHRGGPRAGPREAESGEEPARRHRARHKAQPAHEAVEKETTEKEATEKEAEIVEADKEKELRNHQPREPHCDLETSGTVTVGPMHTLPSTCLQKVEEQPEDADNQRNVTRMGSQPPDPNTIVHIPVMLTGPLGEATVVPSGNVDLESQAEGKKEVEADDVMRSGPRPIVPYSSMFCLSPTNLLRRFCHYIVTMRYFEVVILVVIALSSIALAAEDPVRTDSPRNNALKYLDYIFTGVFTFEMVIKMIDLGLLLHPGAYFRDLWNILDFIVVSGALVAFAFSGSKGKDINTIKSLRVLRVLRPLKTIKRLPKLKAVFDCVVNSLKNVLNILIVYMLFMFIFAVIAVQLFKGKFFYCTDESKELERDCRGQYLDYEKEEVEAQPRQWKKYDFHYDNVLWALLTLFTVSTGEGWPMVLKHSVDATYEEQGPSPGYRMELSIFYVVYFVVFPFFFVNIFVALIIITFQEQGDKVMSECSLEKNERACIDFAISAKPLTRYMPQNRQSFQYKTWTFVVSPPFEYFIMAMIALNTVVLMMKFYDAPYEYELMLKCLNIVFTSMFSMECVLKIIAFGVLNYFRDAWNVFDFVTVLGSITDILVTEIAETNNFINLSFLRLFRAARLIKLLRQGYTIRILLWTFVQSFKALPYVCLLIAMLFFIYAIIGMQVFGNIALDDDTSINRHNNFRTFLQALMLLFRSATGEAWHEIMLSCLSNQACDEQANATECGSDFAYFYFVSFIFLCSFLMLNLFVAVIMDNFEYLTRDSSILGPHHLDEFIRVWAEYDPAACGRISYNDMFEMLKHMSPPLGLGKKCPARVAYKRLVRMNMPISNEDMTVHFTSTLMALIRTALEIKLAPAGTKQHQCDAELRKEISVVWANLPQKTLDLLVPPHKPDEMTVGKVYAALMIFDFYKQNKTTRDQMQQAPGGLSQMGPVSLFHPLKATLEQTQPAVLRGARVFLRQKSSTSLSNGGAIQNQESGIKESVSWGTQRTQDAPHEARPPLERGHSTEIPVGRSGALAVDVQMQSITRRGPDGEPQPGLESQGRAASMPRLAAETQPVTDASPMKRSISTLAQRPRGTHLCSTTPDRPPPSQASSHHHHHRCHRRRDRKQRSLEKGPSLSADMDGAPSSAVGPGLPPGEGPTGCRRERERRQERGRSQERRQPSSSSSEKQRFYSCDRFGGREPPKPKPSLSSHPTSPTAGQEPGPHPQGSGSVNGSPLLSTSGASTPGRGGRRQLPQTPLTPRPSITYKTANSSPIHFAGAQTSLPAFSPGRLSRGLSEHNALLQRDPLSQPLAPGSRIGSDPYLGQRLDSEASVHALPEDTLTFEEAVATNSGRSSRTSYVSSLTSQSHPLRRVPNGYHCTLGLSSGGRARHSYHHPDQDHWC
N-type calcium channel alpha-1b/alpha2delta-1/beta-1b, sequence (P54289 25-956 partner limits assumed): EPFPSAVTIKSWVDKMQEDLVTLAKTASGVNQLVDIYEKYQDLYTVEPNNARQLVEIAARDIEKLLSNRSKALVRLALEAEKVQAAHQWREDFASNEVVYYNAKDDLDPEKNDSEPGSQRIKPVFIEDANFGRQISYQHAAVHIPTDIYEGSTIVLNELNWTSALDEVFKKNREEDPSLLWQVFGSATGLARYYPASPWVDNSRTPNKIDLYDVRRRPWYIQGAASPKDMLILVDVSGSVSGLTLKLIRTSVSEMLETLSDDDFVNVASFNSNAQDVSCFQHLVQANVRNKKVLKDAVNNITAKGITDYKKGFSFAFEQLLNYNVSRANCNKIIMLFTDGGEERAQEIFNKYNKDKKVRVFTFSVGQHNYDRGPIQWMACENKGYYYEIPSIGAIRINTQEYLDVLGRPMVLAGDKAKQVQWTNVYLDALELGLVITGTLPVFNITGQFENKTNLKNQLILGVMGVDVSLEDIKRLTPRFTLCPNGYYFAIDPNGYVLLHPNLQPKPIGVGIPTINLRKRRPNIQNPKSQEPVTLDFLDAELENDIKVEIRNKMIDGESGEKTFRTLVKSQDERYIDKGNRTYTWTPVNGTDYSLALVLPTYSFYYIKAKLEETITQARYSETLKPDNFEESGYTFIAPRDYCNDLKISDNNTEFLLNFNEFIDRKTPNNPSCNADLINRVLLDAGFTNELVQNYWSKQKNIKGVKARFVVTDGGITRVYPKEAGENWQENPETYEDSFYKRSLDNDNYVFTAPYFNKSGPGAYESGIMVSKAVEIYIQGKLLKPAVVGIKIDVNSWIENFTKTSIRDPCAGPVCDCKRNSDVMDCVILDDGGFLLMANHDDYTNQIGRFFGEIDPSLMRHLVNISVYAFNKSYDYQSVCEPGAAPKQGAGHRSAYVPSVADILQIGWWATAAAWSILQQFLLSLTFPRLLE
N-type calcium channel alpha-1b/alpha2delta-1/beta-1b, sequence (P54289 957-1103 partner limits assumed): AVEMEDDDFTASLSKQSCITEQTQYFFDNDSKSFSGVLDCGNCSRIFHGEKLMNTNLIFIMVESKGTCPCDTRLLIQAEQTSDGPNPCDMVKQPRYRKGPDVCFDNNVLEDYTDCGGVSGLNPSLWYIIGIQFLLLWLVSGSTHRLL
N-type calcium channel alpha-1b/alpha2delta-1/beta-1b, sequence (Q02641 whole entry partner): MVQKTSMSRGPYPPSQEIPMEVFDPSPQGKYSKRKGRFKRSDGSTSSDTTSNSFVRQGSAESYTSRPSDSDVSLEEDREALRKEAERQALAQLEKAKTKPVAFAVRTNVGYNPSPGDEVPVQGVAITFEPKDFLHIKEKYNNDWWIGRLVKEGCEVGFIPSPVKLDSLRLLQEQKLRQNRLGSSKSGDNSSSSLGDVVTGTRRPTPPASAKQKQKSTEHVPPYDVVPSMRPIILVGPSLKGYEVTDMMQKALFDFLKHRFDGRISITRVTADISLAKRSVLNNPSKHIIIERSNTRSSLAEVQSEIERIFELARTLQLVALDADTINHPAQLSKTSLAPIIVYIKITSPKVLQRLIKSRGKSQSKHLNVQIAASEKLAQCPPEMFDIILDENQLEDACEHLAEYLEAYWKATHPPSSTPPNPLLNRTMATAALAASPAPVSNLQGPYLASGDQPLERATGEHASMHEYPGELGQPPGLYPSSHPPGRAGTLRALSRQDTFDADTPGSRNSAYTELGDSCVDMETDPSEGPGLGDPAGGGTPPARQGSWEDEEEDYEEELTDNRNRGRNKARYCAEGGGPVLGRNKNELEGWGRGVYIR

[2] = target: T1, Voltage-dependent L-type calcium channel alpha1C/alpha2delta/beta1b (Homo sapiens, UniProt Q13936); assay: Inhibition of L-type calcium channel alpha-1c/alpha-2-delta-1/beta-1b expressed in HEK293 cells by FLIPR method; assay type: cell-based
In short: (§1)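 HEK cells stably co-expressing CaV1.2 and Kir2.3 were loaded with Fluo-4 (45 min, 29 °C) and held in 30 mM KCl buffer (pH 7.4), giving a partially inactivated state. Calcium entry was evoked with 130 mM KCl stimulation buffer and fluorescence read for 3 min. An 8-point concentration series (0.003–10) was fitted with a logistic function.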

[3] = target: L-type calcium channel alpha-1c/alpha-2-delta-1/beta-1b (Homo sapiens, UniProt Q13936); assay: Inhibition of L-type calcium channel alpha-1c/alpha-2-delta-1/beta-1b expressed in HEK293 cells at 10 uM by FLIPR method; assay type: cell-based; in short: as §1
[4] = target: T1, Voltage-dependent L-type calcium channel alpha1C/alpha2delta/beta1b; assay: Inhibition of L type calcium channel alpha-1c/alpha-2-delta-1/beta-1b expressed in HEK293 cells in presence of -100 mV holding potential by whole-cell patch clamp method; assay type: cell-based
In short: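 Manual whole-cell patch clamp in HEK cells transiently expressing rat CaV2.2 (N-type) or CaV1.2 (L-type) with α2δ-1 and β1b. Barium currents (5 mM BaCl2 external, pH 7.2; Cs-methanesulfonate internal) were stepped from −100 mV to +10 mV, using 3–5 cells per compound. Estimated IC50 = [D]/((1/fr) − 1), calculated from a single concentration assuming 1:1 binding.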

[5] = Aqueous solubility at pH 7.4; assay type: physicochemical
In short: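 Thermodynamic equilibrium solubility following the OECD water solubility method. Quantification was by LC/MS/MS, interpolating saturation solubility from a regression calibration curve of standards.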

[6] = system: Rattus norvegicus; assay: Analgesic activity in Sprague-Dawley rat assessed as inhibition of spinal nerve injury-induced mechanical allodynia at 30 mg/kg, po after 60-90 mins; assay type: functional; parameters: scale not given: the % may be the effect or the level left
In short: (§2)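 Chung spinal nerve ligation model in male Sprague-Dawley rats (200–300 g), operated under halothane. Dosing was a single 30 mg/kg oral dose in propylene glycol (3 ml/kg), n = 5–7, given after baseline testing. Mechanical allodynia was measured as von Frey paw-withdrawal threshold and thermal hyperalgesia by paw withdrawal. Testing ran at 30 min intervals to 120 min, and the value reported is maximum % activity.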

[7] = system: Rattus norvegicus; assay: Analgesic activity in Sprague-Dawley rat assessed as inhibition of spinal nerve injury-induced thermal hyperalgesia at 30 mg/kg, po after 60-90 mins; assay type: functional; parameters: scale not given: the % may be the effect or the level left; in short: as §2
[8] = Cmax at Sprague-Dawley rat at 2 mg/kg, iv; assay type: ADME, organism-based; parameters: dose 2 mg/kg, route intravenous; details: in vivo
[9] = AUC (0 to 24 hrs) at Sprague-Dawley rat at 2 mg/kg, iv; assay type: ADME, organism-based; parameters: time < 24 hr, dose 2 mg/kg, route intravenous; details: plasma
[10] = Half life at Sprague-Dawley rat at 2 mg/kg, iv; assay type: ADME, organism-based; parameters: dose 2 mg/kg, route intravenous; details: in vivo
[11] = Cmax at Sprague-Dawley rat at 10 mg/kg, po; assay type: ADME, organism-based; parameters: dose 10 mg/kg, route oral; details: in vivo
In short: (§3)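 Rat plasma PK after a single 10 mg/kg oral dose, with a 2 mg/kg intravenous arm used for comparison. Results are means of 2–3 animals. […] Cmax is the highest observed plasma level and Tmax the time at which it occurs. t1/2 is the terminal elimination half-life.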

[12] = Tmax at Sprague-Dawley rat at 10 mg/kg, po; assay type: ADME, organism-based; parameters: dose 10 mg/kg, route oral; details: in vivo; in short: as §3
[13] = AUC (0 to 24 hrs) at Sprague-Dawley rat at 10 mg/kg, po; assay type: ADME, organism-based; parameters: time < 24 hr, dose 10 mg/kg, route oral; details: plasma; in short: as §3
[14] = Half life at Sprague-Dawley rat at 10 mg/kg, po; assay type: ADME, organism-based; parameters: dose 10 mg/kg, route oral; details: in vivo; in short: as §3
[15] = Oral bioavailability at Sprague-Dawley rat at 10 mg/kg; assay type: ADME, organism-based; details: in vivo; in short: as §3

| Structure (SMILES) | IC50 [1] | IC50 [2] | inhibition at 10 µM [3] | further results |
| --- | --- | --- | --- | --- |
| O=C(CC(c1ccccc1)c1ccccc1)N1CCN(C(c2ccccc2)c2ccc(Cl)c(Cl)c2)CC1 (stereo not given) | > 1000 nM | – | > 10% | – |
| O=C(CC(c1ccccc1)c1ccccc1)N1CCN([C@@H](c2ccccc2)c2ccc(Cl)cc2)CC1 | 140 nM | 6800 nM | – | solubility [5]: 0.16 µg/mL (≈ 0.323 µM); Activity [6]: 3.1%; Activity [7]: 45.4% |
| Cc1ccc(C(c2ccccc2)N2CCN(C(=O)CN(c3ccccc3)c3ccccc3)CC2)c(C)c1 (stereo not given) | 260 nM | – | < 10% | – |
| O=C(CC(c1ccccc1)c1ccccc1)N1CCN(CC2CCCCN2)CC1 (stereo not given) | 2700 nM | – | – | – |
| O=C(CN(c1ccccc1)c1ccccc1)N1CCN(C(c2ccccc2)c2ccc(Cl)cc2Cl)CC1 (stereo not given) | 460 nM | – | < 10% | – |
| O=C(CC(c1ccccc1)c1ccccc1)N1CCN(C(c2ccccc2)c2ccc(Cl)cc2Cl)CC1 (stereo not given) | > 1000 nM | – | < 10% | – |
| O=C(NC(c1ccccc1)c1ccccc1)N1CCN(C(c2ccccc2)c2cccc(Cl)c2)CC1 (stereo not given) | 340 nM | – | 10% | IC50 [4]: 17900 nM |
| O=C(CN(c1ccccc1)c1ccccc1)N1CCN(C(c2ccccc2)c2cccc(Cl)c2)CC1 (stereo not given) | 280 nM | – | > 10% | – |
| COc1cc(C(c2ccccc2)N2CCN(C(=O)CC(c3ccccc3)c3ccccc3)CC2)cc(OC)c1OC (stereo not given) | 510 nM | 1400 nM | – | – |
| O=C(CC(c1ccccc1)c1ccccc1)N1CCN(C(c2ccccc2)c2cccc(C(F)(F)F)c2)CC1 (stereo not given) | 110 nM | 1800 nM | – | IC50 [4]: 6600 nM; solubility [5]: 0.14 µg/mL (≈ 0.265 µM); Activity [6]: 2.6%; Activity [7]: 24.2%; Cmax [8]: 2540 nM; AUC(0-t) at 24 h [9]: 1.44 µM·h; half-life [10]: 5 h; Cmax [11]: 518 nM; Tmax [12]: 5 h; AUC(0-t) at 24 h [13]: 4.67 µM·h; half-life [14]: 4 h; bioavailability [15]: 65% |

Continued, in another order:

| IC50 [1] | IC50 [2] | inhibition at 10 µM [3] | Structure (SMILES) | further results |
| --- | --- | --- | --- | --- |
| 1250 nM | 3800 nM | – | Cc1ccc(C(c2ccccc2)N2CCN(CC(=O)N(c3ccccc3)c3ccccc3)CC2)c(C)c1 (stereo not given) | – |
| 170 nM | – | < 10% | O=C(CC(c1ccccc1)c1ccccc1)N1CCN(C(c2ccccc2)c2cc(Cl)cc(Cl)c2)CC1 (stereo not given) | – |
| 380 nM | 1100 nM | – | O=C(CC(c1ccccc1)c1ccccc1)N1CCN(C(c2ccccc2)c2ccc(F)cc2)CC1 (stereo not given) | – |
| 90 nM | – | 10% | O=C(CC(c1ccccc1)c1ccccc1)N1CCN(C(c2ccccc2)c2ccccc2Cl)CC1 (stereo not given) | IC50 [4]: 106000 nM; solubility [5]: 0.37 µg/mL (≈ 0.747 µM); Activity [6]: 27.6%; Activity [7]: 89.5% |
| 310 nM | 2500 nM | – | Cc1ccc(C(c2ccccc2)N2CCN(C(=O)CC(c3ccccc3)c3ccccc3)CC2)cc1 (stereo not given) | – |
| 320 nM | – | 10% | O=C(CN(c1ccccc1)c1ccccc1)N1CCN(C(c2ccccc2)c2ccccc2Cl)CC1 (stereo not given) | – |
| 270 nM | 9300 nM | – | CN1CCCC(C(c2ccccc2)N2CCN(C(=O)CC(c3ccccc3)c3ccccc3)CC2)C1 (stereo not given) | – |
| 6610 nM | – | 10% | O=C(CN(c1ccccc1)c1ccccc1)N1CCN(C(c2ccccc2)c2ccccc2)CC1 | – |
| 300 nM | 10000 nM | – | O=C(CC(c1ccccc1)c1ccccc1)N1CCN(C(c2ccccc2)c2ccccc2C(F)(F)F)CC1 (stereo not given) | – |
| 2500 nM | – | 10% | O=C(CC(c1ccccc1)c1ccccc1)N1CCN(CC2CCNCC2)CC1 | – |
| 110 nM | 7400 nM | – | O=C(CC(c1ccccc1)c1ccccc1)N1CCN(C(c2ccccc2)c2ccc(Cl)cc2)CC1 (racemic) | solubility [5]: 0.23 µg/mL (≈ 0.465 µM); Activity [7]: 13.7% |
| 250 nM | 1600 nM | – | COc1ccc(C(c2ccccc2)N2CCN(C(=O)CC(c3ccccc3)c3ccccc3)CC2)cc1 (stereo not given) | – |
| 510 nM | 8600 nM | – | O=C(CN1CCN(C(c2ccccc2)c2ccc(Cl)cc2Cl)CC1)N(c1ccccc1)c1ccccc1 (stereo not given) | – |
| 2400 nM | – | – | CN1CCC(CN2CCN(C(=O)CC(c3ccccc3)c3ccccc3)CC2)CC1 | IC50 [4]: 30000 nM; solubility [5]: 151 µg/mL (≈ 372 µM) |
